Experimental data taken from ChEMBL document CHEMBL3098128, “Design and synthesis of tamoxifen derivatives as a selective estrogen receptor down-regulator” (Bioorg Med Chem Lett, 2014).
Calls of active or inactive are those of the source. The rule behind the calls is not given here.

What was measured:
MCF7 [1] = experiment: Upregulation of ERalpha protein levels in human MCF7 cells at 10 uM after 6 hrs by Western blot method; assay type: functional, cell-based
Outline: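 MCF-7 human breast cancer cells exposed to 10 µM compound or DMSO vehicle for 6 h. Whole-cell protein extracted, and ERα protein level assessed by Western blotting against the DMSO-treated control.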

MCF7 [2] = experiment: Downregulation of ERalpha protein levels in human MCF7 cells at 1 to 30 uM after 6 hrs by Western blot method; assay type: functional, cell-based
Outline: (§1)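 MCF-7 breast cancer cells were incubated with compound or DMSO vehicle for 6 h. Compound was given at 10 µM in single-dose comparisons, or at 1 to 30 µM in the dose series. Whole-cell protein was extracted and ERα protein level was assessed by Western blotting.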

MCF7 [3] = experiment: Downregulation of ERalpha protein levels in human MCF7 cells at 10 uM after 6 hrs by Western blot method; assay type: functional, cell-based; outline: as §1
[4] = molecular target: T1, Estrogen receptor (Homo sapiens) (UniProt P03372); experiment: Antagonist activity at ERalpha in human MCF7 cells assessed as inhibition of E2-induced pS2 mRNA expression after 9 hrs by RT-PCR analysis; assay type: cell-based
T1 sequence (whole entry): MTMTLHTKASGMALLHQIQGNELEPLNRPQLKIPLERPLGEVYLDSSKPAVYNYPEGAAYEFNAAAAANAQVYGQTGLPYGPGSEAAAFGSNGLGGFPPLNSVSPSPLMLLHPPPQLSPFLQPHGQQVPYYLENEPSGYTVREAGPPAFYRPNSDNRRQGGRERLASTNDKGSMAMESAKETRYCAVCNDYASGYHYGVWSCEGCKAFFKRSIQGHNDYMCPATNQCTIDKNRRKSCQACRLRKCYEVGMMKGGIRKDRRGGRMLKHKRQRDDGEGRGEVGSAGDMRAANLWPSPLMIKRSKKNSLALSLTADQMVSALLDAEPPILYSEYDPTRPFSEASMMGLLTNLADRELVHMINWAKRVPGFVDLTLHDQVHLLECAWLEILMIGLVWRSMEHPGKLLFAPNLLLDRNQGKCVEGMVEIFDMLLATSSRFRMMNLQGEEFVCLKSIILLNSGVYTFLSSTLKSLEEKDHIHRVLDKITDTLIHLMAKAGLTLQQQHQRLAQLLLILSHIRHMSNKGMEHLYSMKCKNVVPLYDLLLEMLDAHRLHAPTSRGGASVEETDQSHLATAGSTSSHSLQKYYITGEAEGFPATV
Outline: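 MCF-7 cells treated with compound across 0.1 to 10 µM, with or without 10 nM E2, for 9 h. Total RNA was extracted and reverse-transcribed. pS2 mRNA was quantified by real-time PCR.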

MCF7 [5] = experiment: Downregulation of ERalpha protein levels in human MCF7 cells at 10 uM after 6 hrs by Western blot method in presence of proteasome inhibitor MG132; assay type: functional, cell-based
MCF7 [6] = experiment: Downregulation of ERalpha protein levels in human MCF7 cells at 30 uM after 6 hrs by Western blot method; assay type: functional, cell-based; outline: as §1
MCF7 [7] = experiment: Downregulation of ERalpha protein levels in human MCF7 cells after 6 hrs by Western blot method; assay type: functional, cell-based; outline: as §1

## CC/C(=C(\c1ccc(O)cc1)c1ccc(OCCNC)cc1)c1ccccc1
MCF7 [1]
  Activity: Active

## CCCCCCNCCOc1ccc(/C(=C(/CC)c2ccccc2)c2ccc(O)cc2)cc1
MCF7 [2]
  Activity: inactive
MCF7 [3]
  Activity: inactive

## CCCCCCCCCCCCNCCOc1ccc(/C(=C(/CC)c2ccccc2)c2ccc(O)cc2)cc1
[4]
  inhibition: Dose-dependent effect
MCF7 [5]
  Activity: inactive
MCF7 [6]
  Activity: Active
MCF7 [7]
  Activity: Dose-dependent effect
MCF7 [3]
  Activity: Active

## CCCCCCCCCCCCCCCCCCNCCOc1ccc(/C(=C(/CC)c2ccccc2)c2ccc(O)cc2)cc1
MCF7 [3]
  Activity: inactive

## CCCCCCCCCCCCN(CCCCCCCCCCCC)CCOc1ccc(/C(=C(/CC)c2ccccc2)c2ccc(O)cc2)cc1
MCF7 [3]
  Activity: inactive

## CCCCCCCCCCCCN(C)CCOc1ccc(/C(=C(/CC)c2ccccc2)c2ccc(O)cc2)cc1
MCF7 [3]
  Activity: inactive

## CCC(=C(c1ccc(O)cc1)c1ccc(OCCN(C)C)cc1)c1ccccc1
MCF7 [1]
  Activity: Active
